Where two headings read alike, the source gives them in different places.
How the values were obtained:
CYP3A4 = CYP3A4 (Homo sapiens, UniProt P08684); assay: cytochrome P450 inhibition, CYP3A4; assay type: in vitro ADME
CYP2C19 = CYP2C19 (Homo sapiens, UniProt P33261); assay: cytochrome P450 inhibition, CYP2C19; assay type: in vitro ADME
CYP2D6 = CYP2D6 (Homo sapiens, UniProt P10635); assay: cytochrome P450 inhibition, CYP2D6; assay type: in vitro ADME
CYP2C9 = CYP2C9 (Homo sapiens, UniProt P11712); assay: cytochrome P450 inhibition, CYP2C9; assay type: in vitro ADME
CYP1A2 = target: T1, CYP1A2 (Homo sapiens, UniProt P05177); assay: cytochrome P450 inhibition, CYP1A2; assay type: in vitro ADME
T1 sequence (P05177 1-516): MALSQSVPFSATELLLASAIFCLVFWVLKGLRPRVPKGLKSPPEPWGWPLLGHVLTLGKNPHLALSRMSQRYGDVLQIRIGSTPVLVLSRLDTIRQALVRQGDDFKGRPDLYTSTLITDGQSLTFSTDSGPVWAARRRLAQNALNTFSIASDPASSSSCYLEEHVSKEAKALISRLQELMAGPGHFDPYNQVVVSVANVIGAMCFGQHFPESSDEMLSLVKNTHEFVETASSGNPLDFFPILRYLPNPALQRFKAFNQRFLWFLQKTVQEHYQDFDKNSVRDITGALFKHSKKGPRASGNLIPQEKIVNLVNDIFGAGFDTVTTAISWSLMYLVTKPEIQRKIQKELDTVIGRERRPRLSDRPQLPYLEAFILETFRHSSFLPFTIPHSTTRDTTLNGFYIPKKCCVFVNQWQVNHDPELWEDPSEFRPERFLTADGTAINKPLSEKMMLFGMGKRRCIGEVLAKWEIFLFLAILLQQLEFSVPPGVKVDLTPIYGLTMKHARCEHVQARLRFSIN

Caco-2 cell monolayer = assay: Caco-2 permeability; assay type: in vitro ADME, human; conditions: Papp(B-A)/Papp(A-B)
How it was run: (§1)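 Caco-2 cells grown in DMEM with 10% FBS, penicillin and streptomycin, seeded at 1×10^5 cells/cm2 on Transwell inserts and cultured 22 days at 37°C, 5% CO2. Preincubated 30 min in HBSS–HEPES. Only inserts with lucifer yellow ≤1% used, rechecked after the run. Test compound at 2 and 20 μM (1% DMSO final) added to donor, triplicate, A–B and B–A. Papp and efflux ratio calculated.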

Caco-2 permeability = assay type: in vitro ADME, human; conditions: human
How it was run: as §1

Sequence of CYP3A4 (P08684 whole entry): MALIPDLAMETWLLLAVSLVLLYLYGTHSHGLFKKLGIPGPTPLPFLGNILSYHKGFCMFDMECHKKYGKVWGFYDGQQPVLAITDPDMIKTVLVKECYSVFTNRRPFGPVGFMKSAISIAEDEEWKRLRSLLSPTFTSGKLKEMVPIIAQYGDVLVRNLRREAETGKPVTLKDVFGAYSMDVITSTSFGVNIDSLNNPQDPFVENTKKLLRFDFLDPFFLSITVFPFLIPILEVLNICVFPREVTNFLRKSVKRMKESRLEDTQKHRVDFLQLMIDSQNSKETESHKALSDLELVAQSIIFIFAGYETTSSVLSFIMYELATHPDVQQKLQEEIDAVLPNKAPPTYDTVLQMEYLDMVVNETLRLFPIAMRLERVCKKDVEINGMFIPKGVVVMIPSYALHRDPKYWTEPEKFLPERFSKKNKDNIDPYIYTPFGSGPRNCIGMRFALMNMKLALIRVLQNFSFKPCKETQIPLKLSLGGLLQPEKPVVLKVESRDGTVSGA
Sequence of CYP2C9 (P11712 whole entry): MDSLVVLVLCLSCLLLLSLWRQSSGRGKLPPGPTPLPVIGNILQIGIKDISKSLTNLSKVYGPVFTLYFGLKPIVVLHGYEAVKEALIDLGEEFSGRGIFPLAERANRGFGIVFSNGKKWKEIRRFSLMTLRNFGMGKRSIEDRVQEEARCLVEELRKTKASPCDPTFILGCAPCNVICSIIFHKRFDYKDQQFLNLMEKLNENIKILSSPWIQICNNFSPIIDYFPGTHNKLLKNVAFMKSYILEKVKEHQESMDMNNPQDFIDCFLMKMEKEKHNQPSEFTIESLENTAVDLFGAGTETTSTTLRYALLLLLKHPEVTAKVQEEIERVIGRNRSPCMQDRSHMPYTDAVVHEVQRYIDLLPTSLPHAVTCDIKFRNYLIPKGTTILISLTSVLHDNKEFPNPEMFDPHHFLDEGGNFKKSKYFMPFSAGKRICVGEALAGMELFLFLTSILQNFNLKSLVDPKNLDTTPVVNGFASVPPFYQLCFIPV
Sequence of CYP2D6 (P10635 whole entry): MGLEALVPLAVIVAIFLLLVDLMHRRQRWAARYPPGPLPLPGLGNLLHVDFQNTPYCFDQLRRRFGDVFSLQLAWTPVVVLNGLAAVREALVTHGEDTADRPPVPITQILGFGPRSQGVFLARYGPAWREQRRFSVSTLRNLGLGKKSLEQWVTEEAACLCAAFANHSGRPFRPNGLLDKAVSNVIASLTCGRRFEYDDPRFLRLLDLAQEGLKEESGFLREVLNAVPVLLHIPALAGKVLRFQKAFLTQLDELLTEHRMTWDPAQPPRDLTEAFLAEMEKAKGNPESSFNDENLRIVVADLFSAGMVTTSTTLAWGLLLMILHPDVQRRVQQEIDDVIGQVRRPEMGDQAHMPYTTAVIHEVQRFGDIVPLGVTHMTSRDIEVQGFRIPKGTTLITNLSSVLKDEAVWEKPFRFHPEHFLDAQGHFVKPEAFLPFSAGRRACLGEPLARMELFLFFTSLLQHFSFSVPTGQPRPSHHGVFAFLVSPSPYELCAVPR
Sequence of CYP2C19 (P33261 whole entry): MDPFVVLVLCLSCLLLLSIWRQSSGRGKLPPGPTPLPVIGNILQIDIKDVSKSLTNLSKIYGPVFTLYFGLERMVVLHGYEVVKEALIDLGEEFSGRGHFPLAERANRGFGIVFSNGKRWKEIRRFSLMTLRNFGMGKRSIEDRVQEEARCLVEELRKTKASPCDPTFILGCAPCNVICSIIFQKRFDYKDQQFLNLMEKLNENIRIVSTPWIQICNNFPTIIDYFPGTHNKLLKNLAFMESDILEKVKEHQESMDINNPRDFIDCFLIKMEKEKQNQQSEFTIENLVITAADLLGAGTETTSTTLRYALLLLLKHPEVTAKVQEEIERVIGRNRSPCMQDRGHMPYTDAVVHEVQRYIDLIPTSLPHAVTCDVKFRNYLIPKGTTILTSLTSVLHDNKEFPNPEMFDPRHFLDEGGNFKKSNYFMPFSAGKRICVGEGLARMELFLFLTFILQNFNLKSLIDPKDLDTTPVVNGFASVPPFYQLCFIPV

COC(=O)c1ccc2c(c1)NC(=O)/C2=C(\Nc1ccc(N(C)C(=O)CN2CCN(C)CC2)cc1)c1ccccc1 [Nintedanib, nintedanib]
IC50 (CYP3A4): 2.3 µM
IC50 (CYP3A4; P450 inhibition IC50, 3A4 (Mid), probe substrate midazolam): > 80 µM
P450 inhibition IC50, 3A4 (Mid) (CYP3A4; probe substrate midazolam): did not show inhibition
IC50 (CYP2C19): 51.3 µM
IC50 (CYP2C19; P450 inhibition IC50, 2C19, probe substrate S-mephenytoin): ≥ 33 µM
IC50 (CYP2D6): 39.7 µM
IC50 (CYP2D6; P450 inhibition IC50, 2D6, probe substrate dextromethorphan): ≥ 33 µM
IC50 (CYP2C9): 33 µM
IC50 (CYP2C9; P450 inhibition IC50, 2C9, probe substrate diclofenac): ≥ 33 µM
IC50 (CYP1A2): 17.5 µM
Efflux ratio (Caco-2 cell monolayer; Caco-2, 2 μM): 319.81
Efflux ratio (Caco-2 cell monolayer; Caco-2, 20 μM): 78.24
Papp A→B at 120 min, 2 μM (Caco-2 permeability; Caco-2): 0.05 ×10⁻⁶ cm/s
Papp A→B at 120 min, 20 μM (Caco-2 permeability; Caco-2): 0.29 ×10⁻⁶ cm/s
Papp B→A at 120 min, 2 μM (Caco-2 permeability; Caco-2): 14.4 ×10⁻⁶ cm/s
Papp B→A at 120 min, 20 μM (Caco-2 permeability; Caco-2): 22.6 ×10⁻⁶ cm/s
efflux ratio at 120 min, 2 μM (Caco-2 permeability; Caco-2, Efflux ratio, Caco-2, 2 μM, Papp(B-A)/Papp(A-B)): ~319
efflux ratio at 120 min, 20 μM (Caco-2 permeability; Caco-2, Efflux ratio, Caco-2, 20 μM, Papp(B-A)/Papp(A-B)): ~78
